According to PubChem BioAssay AID492974 (The Scripps Research Institute Molecular Screening Center, 2010):
The source made the active and inactive calls.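 How the source made its calls: active means inhibition of the enzyme above 50%; inactive means the rest.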

Target: Aspartyl aminopeptidase (Plasmodium falciparum (isolate 3D7)) (UniProt Q8I2J3)
Assay: recombinant PfM18AAP inhibitors, late-stage follow-up, biochemical, fluorescence, powder samples, assay provider (AID 492974)
Details: H-Glu-NHMec fluorogenic substrate, at 5 µM, stronger effect = higher value
How it was run: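 system = recombinant Plasmodium falciparum M18 aspartyl aminopeptidase (rPfM18AAP), purified enzyme | input = rPfM18AAP at 1 µg/mL final | detection = kinetic fluorescence of NHMec release, excitation 370 nm, emission 460 nm, 1-min reads | reagent = fluorogenic substrate H-Glu-NHMec, 50 µM final | timing = 10 min compound–enzyme preincubation, then 30 min kinetic read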

Aspartyl aminopeptidase (Plasmodium falciparum (isolate 3D7)), sequence (Q8I2J3 whole entry, looked up): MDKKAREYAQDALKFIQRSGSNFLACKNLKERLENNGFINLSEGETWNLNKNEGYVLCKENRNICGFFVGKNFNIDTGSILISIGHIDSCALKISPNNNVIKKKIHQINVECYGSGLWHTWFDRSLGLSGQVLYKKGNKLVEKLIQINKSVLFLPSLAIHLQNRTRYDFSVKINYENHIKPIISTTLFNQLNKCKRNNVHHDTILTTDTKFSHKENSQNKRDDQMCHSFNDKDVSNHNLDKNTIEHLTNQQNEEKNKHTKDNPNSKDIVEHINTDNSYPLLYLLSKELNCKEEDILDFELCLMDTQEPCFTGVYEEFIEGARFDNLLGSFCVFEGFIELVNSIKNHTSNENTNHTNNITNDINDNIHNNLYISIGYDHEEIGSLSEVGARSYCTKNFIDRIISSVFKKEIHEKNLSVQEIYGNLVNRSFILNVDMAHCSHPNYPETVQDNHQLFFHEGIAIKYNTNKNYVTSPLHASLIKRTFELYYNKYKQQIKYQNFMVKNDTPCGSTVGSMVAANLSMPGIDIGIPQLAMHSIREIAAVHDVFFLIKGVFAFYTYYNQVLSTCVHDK

Compound	inhibition
O=C(Nc1cccc(C(F)(F)F)c1)Nn1cnnc1	27% (inactive)
Cc1ccc([N+](=O)[O-])cc1-c1[nH]c(-c2ccc(O)c(O)c2)nc1-c1ccccc1	83%
O=C(Nc1cc(Cl)ccc1Cl)Nn1cnnc1	54%
CCc1ccccc1NC(=S)Nn1cnnc1	6% (inactive)
Cc1nc2ccccn2c1C(=O)NNC(=O)Nc1ccccc1	11% (inactive)
COc1cccc2c(SCC(=O)N/N=C/c3ccc(O)c(O)c3)cc(C)nc12	51%
Cc1ccc(Cl)cc1NC(=O)Nn1cnnc1	35% (inactive)
Oc1ccc(-c2cn3ccccc3n2)cc1O	42% (inactive)
O=C(COc1ccccc1C(=O)N/N=C/c1ccc(O)c(O)c1)N/N=C/c1ccc(O)c(O)c1	76%
Cc1c(Cl)cccc1NC(=O)Nn1cnnc1	10% (inactive)
O=c1[nH]c(CSc2ncn[nH]2)nc2ccccc12	0% (inactive)
COc1cc([N+](=O)[O-])ccc1NC(=O)Nn1cnnc1	4% (inactive)
Oc1ccc(CCNc2c3ccccc3nc3ccccc23)cc1O	52%
COc1cc([N+](=O)[O-])ccc1NC(=S)Nn1cnnc1	52%
O=C(CSc1nc2ccccc2c(=O)[nH]1)c1ccc(O)c(O)c1	10% (inactive)
COC(=O)CN(n1cnnc1)S(=O)(=O)c1ccccc1	0% (inactive)
COC(=O)c1cc(C(=O)Nn2cnnc2)cc([N+](=O)[O-])c1	48% (inactive)
CN1C(=O)N(c2cccc3ccccc23)C(n2cncn2)C1(C)C (stereo unspecified)	5% (inactive)
COc1ccc(Cl)cc1NC(=O)Nn1cnnc1	22% (inactive)
Cc1cc(OCC(=O)Nn2cnnc2)ccc1Br	55%
O=C(CNC(=O)c1ccccc1)NCCc1ccc(O)c(O)c1	50%
Oc1ccc(-c2csc(-c3cccnc3)n2)cc1O	81%
Cc1ccc(Cl)cc1NC(=S)Nn1cnnc1	17% (inactive)
Nc1nncn1C(=O)CCCOc1ccc(Cl)cc1Cl	0% (inactive)
COC(=O)CN(n1cnnc1)S(=O)(=O)c1ccccc1Cl	26% (inactive)
O=c1[nH]c(=S)[nH]c(O)c1/C=C1\C=c2ccccc2=N1	42% (inactive)

Compound	inhibition
CS(=O)(=O)c1ccc2c(c1)sc1nc(=O)c(/C=C3/C=CC(=O)C(O)=C3)c(N)n12	55%
O=S(=O)(Nn1cnnc1)c1ccccc1	10% (inactive)
CC1=NNC(=O)/C1=C\c1cn(-c2ccccc2)nc1-c1ccc(F)cc1	9% (inactive)
Cc1nc(-c2ccc(O)c(O)c2)cs1	74%
CC1(C)CC2(CC(c3ccccc3F)c3ccc(O)c(O)c3O2)NC(=S)N1 (stereo unspecified)	50%
Cc1ccc(-n2c(O)c(/C=N/n3cnnc3)c3ccccc3c2=O)cc1	18% (inactive)
O=C(Nc1ccc(Br)cc1Cl)Nn1cnnc1	71%
O=C(O)c1ccc(O)c(O)c1	21% (inactive)
NCCc1ccc(O)c(O)c1	40% (inactive)
O=C(Nn1cnnc1)c1csc2ccccc12	22% (inactive)
COc1cccc(-c2cc(C(=O)Nn3cnnc3)c3ccccc3n2)c1	25% (inactive)
Br/C(C=Nn1cnnc1)=C\c1ccccc1	17% (inactive)
Cc1cccc(NC(=S)Nn2cnnc2)c1C	13% (inactive)
Cc1cc(C)cc(C(=O)n2cnnc2N)c1	0% (inactive)
COc1ccc2nc(C)cc(SCC(=O)N/N=C/c3ccc(O)c(O)c3)c2c1	63%
Cc1cc(C)n2c(=S)[nH]nc2n1	30% (inactive)
COC(=O)CN(n1cnnc1)S(=O)(=O)c1ccc(C)cc1	0% (inactive)
O=C(O)CSc1ncn[nH]1	0% (inactive)
O=C(Nc1ccc(Cl)c(Cl)c1)Nn1cnnc1	63%
O=C(CSc1nn(-c2ccccc2)c(=S)s1)Nn1cnnc1	15% (inactive)
O=C(Nc1cccc(Cl)c1Cl)Nn1cnnc1	29% (inactive)
O=C(Nc1ccccc1Cl)Nn1cnnc1	35% (inactive)
CCOC(=O)C1=C(CS(=O)(=O)c2ccc(F)cc2)NC(=O)NC1c1ccc(O)c(O)c1 (stereo unspecified)	58%
S=C(Nc1cc(Cl)ccc1Cl)Nn1cnnc1	24% (inactive)
CC(C)n1c(SCC(=O)Nc2nncs2)nnc1-c1ccco1	5% (inactive)
COc1ccc(NC(=O)NNC(=O)CCc2ccc(O)c(O)c2)cc1OC	23% (inactive)

Compound	inhibition
CC1(C)CC(=O)c2c(oc3cc(O)c(O)cc23)C1	29% (inactive)
CN1CCc2cccc3c2[C@@H]1Cc1ccc(O)c(O)c1-3	35% (inactive)
O=c1c(O)c(-c2ccc(O)c(O)c2)oc2cc(O)cc(O)c12	43% (inactive)
O=C(Nc1ccc(Cl)cc1Cl)Nn1cnnc1	48% (inactive)
Oc1cc(O)c2c(c1)O[C@H](c1ccc(O)c(O)c1)[C@H](O)C2	49% (inactive)
O=[N+]([O-])c1cc([N+](=O)[O-])c2cccnc2c1Oc1ccccc1O	16% (inactive)
Oc1ccc(/C=C/c2cc(O)cc(O)c2)cc1	50%
O=C(CSc1ncn[nH]1)OCN1C(=O)c2ccccc2C1=O	0% (inactive)
O=C(NC(=S)Nn1cnnc1)c1ccccc1Br	15% (inactive)
O=c1c2c([N+](=O)[O-])cc([N+](=O)[O-])cc2sn1Cc1ccccc1	44% (inactive)
Oc1ccc(-c2csc(-c3ccccc3)n2)cc1O	90%
O=C(O)c1cn[nH]c1-n1cnnn1	2% (inactive)
Cc1ccc(NC(=S)Nn2cnnc2)c(C)c1	3% (inactive)
O=C(CSc1ncn[nH]1)Nc1nc(-c2ccccc2)ns1	7% (inactive)
Cc1cc(=O)[nH]c(SCC(=O)c2ccc(O)c(O)c2)n1	0% (inactive)
CCC(C)c1ccc(O)c(N)c1 (stereo unspecified)	65%
COc1ccc(C(=O)n2cnnc2N)cc1	4% (inactive)
COc1cc(Br)cc(/C=N/c2ncn[nH]2)c1O	0% (inactive)
OC(Cn1cnnc1)c1ccccc1 (stereo unspecified)	19% (inactive)
O=C(Nc1ccc([N+](=O)[O-])cc1)Nn1cnnc1	59%
CCN(CC)S(=O)(=O)c1ccc(C(=O)Nn2cnnc2)cc1	26% (inactive)
O=C(CSc1nnc(-c2ccccc2)o1)Nn1cnnc1	58%
Oc1ccc(C2=Nn3c(nnc3-c3ccco3)SC2)cc1O	52%
O=C(Nn1cnnc1)c1ccccc1-c1ccccc1	21% (inactive)
